Assay outcomes deposited in PubChem BioAssay by several laboratories.
CTSL1 counter = Fasciola hepatica cathepsin L1 inhibitors, primary screen, counter-screen for PFM18AAP inhibitor project, biochemical, QFRET, fluorogenic peptide substrate | recombinant F. hepatica cathepsin L1, Z-Leu-Arg-MCA fluorescence | inhibition, % at 5.96 µM | 300,000 tested, 0.49% active | AID 1906, 2009;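 active = inhibition above the mean of all tested compounds plus 3 SD, set per screening campaign, cut at about 17% in these data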
PP5 inh = PP5 phosphatase inhibitors, primary screen, biochemical, fluorescence. purified PP5c, OMFP substrate fluorescence. inhibition, % at 6.7 µM. 320,000 tested, 0.18% active. AID 1987, 2009;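 active = inhibition above the campaign's mean inhibition across all tested compounds plus 3 SD, cut at about 9.5% in these data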
Myeloid diff MLP = induction of myeloid progenitor differentiation, primary screen, cell-based, flow cytometry, MLPCN library. calls only at 10 µM. 360,000 tested, 1% active. ER-HoxA9 myeloid progenitors, lysozyme-GFP differentiation. AID 624256, 2012;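 active = normalized GFP-positive differentiation at or above the plate's own cutoff, the solvent-only control mean plus 3 SD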;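 also: cells exposed to compound for four days before flow analysis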
HCV core dimer = inhibitors of HCV core protein dimerization, primary screen, biochemical, TR-FRET, high-throughput | TR-FRET GST/Flag-core106 dimerization, 1536-well | 300,000 tested, 0.33% active | inhibition, % at 5 µM | AID 1899, 2009;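 active = inhibition above the mean of all tested compounds plus 3 SD, set per screening campaign, cut at about 45% in these data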
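Test system: GST/Flag-tagged HCV core106 proteins; Medium: KF-containing HEPES buffer, pH 7.45, DTT, CHAPS, BSA; Times: compound-protein-antibody incubation 4 h at 22.5 °C; Detection: TR-FRET 671 and 617 nm emission; Benchmarks: wells lacking GST-core106 and wells with excess unlabelled core106.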
PP1 counter = PP1-alpha phosphatase inhibitors, primary screen, counter-screen for PP5 inhibitor project, biochemical, fluorescence, OMFP substrate, single point. purified PP1alpha. inhibition, % at 6.7 µM. 320,000 tested, 0.9% active;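 active = inhibition above the mean inhibition of all tested compounds plus 3 SD, computed separately for each screening campaign, cut at about 15% in these data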
Target sequence (P62136 whole entry, looked up): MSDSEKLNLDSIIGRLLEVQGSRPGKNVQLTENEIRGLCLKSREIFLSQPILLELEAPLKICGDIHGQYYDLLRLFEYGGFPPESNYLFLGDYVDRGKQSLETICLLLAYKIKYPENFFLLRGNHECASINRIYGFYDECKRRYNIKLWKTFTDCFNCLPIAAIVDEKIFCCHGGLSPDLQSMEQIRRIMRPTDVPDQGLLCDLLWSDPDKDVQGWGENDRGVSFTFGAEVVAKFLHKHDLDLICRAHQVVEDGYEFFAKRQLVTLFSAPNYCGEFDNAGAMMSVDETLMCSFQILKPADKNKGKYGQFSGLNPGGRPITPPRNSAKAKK
NadD inh = inhibitors of S. aureus NadD, primary screen, biochemical, colorimetric, uHTS | inhibition, % at 20 µM | Nicotinate-nucleotide adenylyltransferase NadD (Staphylococcus aureus N315) | 360,000 tested, 0.78% active | purified NadD enzyme, colorimetric absorbance read-out | AID 602399, 2012; in the data active = inhibition above about 26%
PP1 inh confirm = PP1 phosphatase inhibitors, confirmation, biochemical, fluorescence, OMFP substrate, triplicate. AID 2358, 2010. shares compounds with PP1 counter. inhibition, % at 6.7 µM. purified PP1alpha. 1,900 tested, 52% active;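 active = mean PP1 inhibition above a set limit taken from the earlier primary screen, cut at about 15% in these data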
PP5 counter = PP5 phosphatase inhibition by PP1 hits, confirmation, counter-screen for PP1 inhibitor project, biochemical, fluorescence, triplicate; inhibition, % at 6.7 µM; shares compounds with PP1 counter; purified PP5c, OMFP fluorescence; 1,900 tested, 4% active;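 active = mean PP5 inhibition over triplicate wells above about 9.5% taken from the earlier PP1 screen, limit read from the data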
Numbers stand for hits; – = inactive; ? = inconclusive; · = no result shown; + = active, no number. Only some compounds are listed: those with a hit (about 3.1% of all), similar ones and a draw of the others.

SMILES	CTSL1 counter	PP5 inh	Myeloid diff MLP	HCV core dimer	PP1 counter	NadD inh	PP1 inh confirm	PP5 counter
COc1ccc(-c2nn(-c3ccccc3)cc2/C=N/O)cc1OC	–	–	–	–	–	–	·	·
CCOC(=O)C1Nc2ccc(C)cc2C2C=CCC12 (stereo not given)	–	–	–	–	–	–	·	·
C#CCOCCOCCOCCNc1nc(N2CCN(C(=O)CCCCCCCCCCNC(=O)[C@@H](CCC(=O)O)n3cc(CCCCCN)nn3)CC2)nc(N2CCN(C(=O)CCCCCCCCCCNC(=O)[C@H](CCCCN)n3cc(C[C@@H](C)CC)nn3)CC2)n1	–	–	–	–	18	36	–	–
COc1cc([N+](=O)[O-])ccc1-c1ccc(/C=N/NC(=O)OC(C)(C)C)o1	–	–	–	–	–	–	·	·
Fc1ccccc1-c1ccc(/C=N/Nc2nc3ccccc3[nH]2)o1	–	–	–	–	17.8	–	17.8	–
O=C(c1ccc(Cl)c(Cl)c1)N1CCC(=O)N(C(COCc2cccc(Cl)c2)Cc2ccccc2)CC1 (stereo not given)	–	–	+	–	20	–	–	–
COc1cc(NC(=O)c2cnc(N)s2)cc(C(=O)Nc2cccc(C(F)(F)F)c2)c1	–	–	?	–	32	–	34	–
Cc1cccc(N2C(=O)C(O)=C(C(=O)c3cccs3)C2c2ccc(C(C)C)cc2)n1 (stereo not given)	–	–	–	–	23	–	19	–
O=S(=O)(Cc1cc(NCc2ccccc2)nc(-c2ccccn2)n1)c1ccccc1	–	–	–	–	39.4	–	46.3	–
NC(=O)c1ccsc1NC(=O)COC(=O)c1nc(Cl)ccc1Cl	–	–	–	–	45.4	–	–	–
COc1ccc(OC)c(NC(=O)C2(C)CCN2C(C)C)c1 (stereo not given)	·	·	–	·	·	–	·	·
CC(=O)Nc1cccc(NC(=O)CSc2ncc(C(=O)Nc3ccc(F)cc3)c(=O)n2C)c1	–	–	–	–	34	–	–	–
CC(C)(C)S(=O)N1Cc2cc(CO)cc(-c3ccccc3)c2[C@@H]1CCO (stereo not given in full)	·	·	–	·	·	–	·	·
O=C(CN1C(=O)/C(=C\C=C\c2ccccc2)SC1=S)Nc1ccc(F)cc1	–	–	–	–	22.9	–	–	–
Cn1c(SCC(=O)c2ccc3c(c2)Cc2ccccc2-3)nnc1-c1ccccc1	–	–	–	–	26	–	32	–
Cc1cc(N/N=C/c2ccccc2[N+](=O)[O-])nc(-n2nc(C)cc2C)n1	–	–	–	–	–	–	·	·
O=C(CC1CCCCC1)OCn1nnc2ccccc2c1=O	–	–	–	–	–	–	·	·
CN1CCN(C(c2ccc(Cl)cc2)c2cc(Cl)c3cccnc3c2O)CC1 (stereo not given)	–	–	–	–	22.0	–	–	–
CCCCn1c(/C=N/Nc2nc3ccccc3[nH]2)nc2ccccc21	–	–	+	–	20.6	–	–	–
CC(C)(C)C(=O)N1CCN(c2ccc([N+](=O)[O-])c(-n3nc(-c4ccccc4)c4ccccc4c3=O)c2)CC1	–	–	–	–	21.7	–	–	–
O=C(CN1C(=O)/C(=C/c2ccccc2)SC1=S)Nc1ncc(Cc2ccccc2)s1	–	–	–	53.5	22.2	–	20.1	–
CCOC(=O)CC1C(=O)NCCN1c1nc2ccc(C)cn2c(=O)c1/C=C1\SC(=S)N(C(C)CC)C1=O (stereo not given)	–	–	·	–	–	·	·	·
CC1SC(c2ccc(F)cc2)N(CCc2ccccc2)C1=O (stereo not given)	–	–	–	–	–	–	·	·
COc1ccc(S(=O)(=O)NCCc2cn3nc(C)c(C)nc3n2)cc1	–	–	–	–	–	–	·	·
